This is an account of results in ChEMBL document CHEMBL4145675, “2-Phenylquinoline S. aureus NorA Efflux Pump Inhibitors: Evaluation of the Importance of Methoxy Group Introduction” (J Med Chem, 2018).

The target of this experiment is T1, Quinolone resistance protein NorA (Staphylococcus aureus) (UniProt P0A0J7).
T1 sequence (whole entry): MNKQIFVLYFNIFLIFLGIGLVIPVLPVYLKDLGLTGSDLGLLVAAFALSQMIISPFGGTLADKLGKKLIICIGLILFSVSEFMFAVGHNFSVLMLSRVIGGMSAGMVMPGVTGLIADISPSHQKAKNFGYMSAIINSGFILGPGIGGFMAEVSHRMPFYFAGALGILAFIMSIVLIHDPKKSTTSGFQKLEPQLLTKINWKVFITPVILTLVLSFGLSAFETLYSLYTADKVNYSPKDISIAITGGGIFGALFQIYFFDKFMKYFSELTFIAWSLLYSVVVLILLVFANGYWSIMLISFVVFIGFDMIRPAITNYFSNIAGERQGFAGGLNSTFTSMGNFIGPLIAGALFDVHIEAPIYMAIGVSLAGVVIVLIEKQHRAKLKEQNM
Kind of experiment: Inhibition of NorA in Staphylococcus aureus SA-1199B expressing GrlA A116E mutant assessed as reduction in EtBr efflux at 50 uM incubated for 5 mins by fluorescence based assay. A digest of the protocol:
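Cells were grown overnight in cation-supplemented Mueller-Hinton broth at 35 °C and subcultured to OD600 0.7–0.8. They were loaded at OD600 0.8 with 25 µM EtBr plus 100 µM CCCP (final) for 20 min at room temperature. Cells were then resuspended in fresh broth with or without compound, 50 µM for the single-point screen or a concentration series for IC50. Fluorescence (ex 485/em 645 nm) was read for 5 min. Inhibition was calculated from the fluorescence decrease versus untreated cells. Biological triplicate, each run twice.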
Turning to `CCCOc1ccc(-c2cc(OCCCN(C)C)c3cc(OC)ccc3n2)cc1`, the inhibition was determined as 79.5%.
The same measure for `CCCOc1ccc(-c2cc(OCCN3CCCCC3)c3c(OC)cc(OC)cc3n2)cc1`: 49.7%.
Regarding `CCCOc1ccc(-c2cc(OCCN3CCCCCC3)c3cc(OC)c(OC)cc3n2)cc1`, the inhibition amounted to 67.9%.
Turning to `CCCOc1ccc(-c2cc(OCCN3CCCCCC3)c3c(OC)cccc3n2)cc1`, the inhibition is 74.8%.
The same measure for `CCCOc1ccc(-c2cc(OCCN3CCCCCC3)c3c(OC)cc(OC)cc3n2)cc1`: 74.1%; for `CCCOc1ccc(-c2cc(OCCN3CCc4cc(OC)c(OC)cc4C3)c3cccc(OC)c3n2)cc1`: 65.5%; for `CCCOc1ccc(-c2cc(O)c3ccc(OC)cc3n2)cc1`: 55.7%.
In the case of `CCCOc1ccc(-c2cc(OCCN3CCN(Cc4ccccc4)CC3)c3cc(OC)ccc3n2)cc1` it was 32%.
The same measure for `C=COc1cc(-c2ccc(OCCC)cc2)nc2c(OC)cccc12`: 13.3%; for `CCCOc1ccc(-c2cc(O)c3cc(OC)c(OC)cc3n2)cc1`: 79.2%; for `CCCOc1ccc(-c2cc(OCCN3CCCCCC3)c3cccc(OC)c3n2)cc1`: 72.8%.
Regarding `CCCOc1ccc(-c2cc(OCCCl)c3cc(OC)ccc3n2)cc1`, the inhibition stood at 10.5%.
In the case of `CCCOc1ccc(-c2cc(OCCCN(C)C)c3cccc(OC)c3n2)cc1` it was 64.7%.
In the case of `CCCOc1ccc(-c2cc(OCCCl)c3cccc(OC)c3n2)cc1` it was 6.8%; in that of `CCCOc1ccc(-c2cc(OCCN3CCc4cc(OC)c(OC)cc4C3)c3cc(OC)ccc3n2)cc1`, 33%.
The same measure for `CCCOc1ccc(-c2cc(OCCCl)c3ccc(OC)cc3n2)cc1`: 57.5%.

By inhibition is commonly meant the change of the read-out against control, counted positive when it falls.
